RGS4 block – inhibitors of human RGS4; P49798; HEK293 M3R/RGS4 inducible, Fluo-4 calcium flux; stronger effect = higher value; triggered by carbachol at its EC20; B-score at 10 µM; 0.45% of 310,000 active;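 active = B-score, a plate-corrected calcium signal, over three deviations above library mean, with baseline fluorescence within five deviations of library mean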;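 note: RGS4 expression induced by doxycycline in cells with stable M3 receptor; B-score is computed from the integrated fluorescence ratio over baseline after carbachol; higher B-score means a larger calcium signal and so more RGS4 inhibition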
Target sequence (P49798 whole entry, looked up): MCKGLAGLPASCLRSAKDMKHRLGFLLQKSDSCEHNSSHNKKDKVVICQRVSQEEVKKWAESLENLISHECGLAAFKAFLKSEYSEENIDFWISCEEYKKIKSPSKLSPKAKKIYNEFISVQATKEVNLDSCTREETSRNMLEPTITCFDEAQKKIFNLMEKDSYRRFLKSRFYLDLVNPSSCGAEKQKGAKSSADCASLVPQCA
MrgX1 antag – blocks BAM8-22 activation of human MrgX1 receptor | Q96LB2 | MRGX1-HEK293 calcium flux, Fluo-4, BAM8-22 antagonism; stronger effect = lower value | B-score at 10 µM | 1.3% of 310,000 active;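 active = calcium-response B-score plate-corrected more than 3 library SD below zero, starting fluorescence within 5 deviations, no agonist response on first addition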;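 note: peak minus trough fluorescence over baseline after final BAM8-22 challenge near maximal dose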
RGS4 pot – RGS4 potentiation or activation | 0.92% of 310,000 active | HEK293 M3R/inducible RGS4, carbachol calcium flux Fluo4; stronger effect = lower value | B-score at 10 µM;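 active = B-score of the integrated calcium signal more than 4 SD below the library mean, with starting fluorescence not abnormally high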;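 note: negative B-score means reduced calcium response which marks RGS4 activation or potentiation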
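test system = HEK293 cells with stable M3R and inducible RGS4 | schedule = recording 10 s baseline at 1 Hz, 100 s post-agonist | technique = Fluo4-AM (2 µM) calcium-flux fluorescence, kinetic read | measure = Agonist-evoked peak-minus-minimum fluorescence over baseline, integrated ratio, B score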
MrgX1 agonist – agonists of human MrgX1 receptor | MrgX1-HEK293 cells, Fluo-4 calcium fluorescence, agonist mode; stronger effect = higher value | B-score at 10 µM | 0.44% of 310,000 active | AID 588627;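 active = calcium response B-score plate-corrected fluorescence ratio at least 3 library SD, with starting fluorescence B-score inside 5 SD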
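Test system: Stable human MrgX1 HEK293 cell line | Schedule: Overnight plating before 1 h dye loading | Read-out basis: Baseline-normalised fluorescence change ratio, B-scored | Detection: Kinetic calcium dye fluorescence, Fluo-4 NW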
PHOSPHO1 inh – inhibitors of human PHOSPHO1 phosphatase | Q8TCT1 | recombinant PHOSPHO1, absorbance phosphatase assay | AID 1565 | inhibition, % at 13.3 µM | 1.1% of 290,000 active; in the data active = inhibition above about 60%
Target sequence (Q8TCT1 whole entry, looked up): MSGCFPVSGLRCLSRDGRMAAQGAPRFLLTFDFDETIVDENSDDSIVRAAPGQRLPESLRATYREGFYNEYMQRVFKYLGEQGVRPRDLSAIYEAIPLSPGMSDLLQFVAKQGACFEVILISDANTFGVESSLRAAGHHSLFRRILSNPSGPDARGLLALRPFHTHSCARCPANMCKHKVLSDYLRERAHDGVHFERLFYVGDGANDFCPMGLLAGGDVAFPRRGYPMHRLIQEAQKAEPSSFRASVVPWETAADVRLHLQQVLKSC
MrgX1 allo act – allosterically activates human MrgX1 receptor signaling; Q96LB2; MrgX1-HEK293, Fluo-4 calcium flux, FDSS; stronger effect = higher value; B-score at 10 µM; 0.63% of 310,000 active; AID 588675;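 active = plate-corrected calcium response at least 3 library SD above typical, normal starting fluorescence, not activating the receptor alone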;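 note: compound read alongside a low EC10 to EC30 dose of BAM8-22 agonist; peak minus trough fluorescence over baseline measured at the second addition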
* = called active by the depositor; i = inactive; x = no result given. Shown are actives, neighbours in structure and some others; about 4.5% of the full set was active somewhere.

SMILES	RGS4 block	MrgX1 antag	RGS4 pot	MrgX1 agonist	PHOSPHO1 inh	MrgX1 allo act
CCCc1cc(C(=O)Nc2ccc(C(=O)c3ccc(F)cc3)cc2)n(C)n1	i	-6.9*	i	i	29	i
COc1ccc(CCc2nnc(NS(C)(=O)=O)s2)cc1	i	i	i	i	14	i
Cc1ccc(NC(=O)CN2CC(C)SC2=NC2CCCCC2)cc1 (stereo not drawn)	x	i	x	i	74*	i
CCOC(=O)C(=CNc1ccc2c(c1)c1ccccc1n2CC)C(=O)OCC	i	i	i	i	16	i
O=C(Nc1cc(Sc2ccccn2)cc([N+](=O)[O-])c1)c1ccc(Cl)cc1	i	-6.1*	-8*	i	46	i
COc1cc(C(=O)N2C(=O)CCC2=O)cc(OC)c1OC	i	i	i	i	19	i
CCNC(=S)NNC(=O)c1cc(-c2ccc(OCC)cc2)nc2ccccc12	i	i	i	i	-12	i
O=C(CS(=O)(=O)c1c[nH]c2ccccc12)Nc1ccc(F)cc1	i	i	i	i	27	i
COc1cc(CNCc2cccs2)ccc1OCc1ccccc1	i	i	-7.1*	i	43	i
CC(C)Oc1ccc(CC(=O)NNC(=S)Nc2ccccc2)cc1	i	i	i	i	16	i
C#CCN1C(=O)C(O)(CC(=O)/C=C/C=C/c2ccccc2)c2ccccc21 (stereo not drawn)	i	i	i	i	-14	6.7*
C=CCN(CC(O)c1cccc([N+](=O)[O-])c1)C(C)CCc1ccccc1 (stereo not drawn)	i	i	i	i	16	16*
O=[N+]([O-])c1ccc(-n2nncc2-c2ccc(Cl)cc2)cc1	i	-4.9*	i	i	5	i
CC(=O)c1c(C)[nH]c(C(=O)CSc2nnc(CN3CCCCCC3=O)n2-c2ccccn2)c1C	i	i	i	i	67*	i
Cc1ccc(OCC(=O)Nc2ccc(C(N)=O)cc2)cc1	i	i	i	i	26	i
CCc1c(C(C)S(=O)(=O)c2ccc(C)cc2)[nH]c(=O)n1-c1ccc(C)cc1 (stereo not drawn)	i	i	i	i	90*	i
Cc1cccc(S(=O)(=O)C(C#N)c2nc3ccccc3nc2N2CCOCC2)c1 (stereo not drawn)	i	i	i	i	78*	i
Cc1nc2ccc(-c3ccccc3)cc2o1	i	i	i	i	79*	i
COc1ccc(CC(=O)NCC2CCCN(Cc3ccc(OC)cc3F)C2)cc1 (stereo not drawn)	i	i	i	i	40	i
Cc1nc2sc(C(c3ccco3)N3CC(C)OC(C)C3)c(O)n2n1 (stereo not drawn)	i	i	i	i	103*	i
COc1cccc(/C=N/NC(=O)c2ccoc2C)c1	i	i	-8.5*	i	13	i
N#CCCN1CCCN(CCC#N)CCN(CCC#N)CCCN(CCC#N)CC1	i	i	i	i	34	i
Cc1cc(=O)n2nc(N3CCCC(C(=O)N4CCc5ccccc54)C3)sc2n1 (stereo not drawn)	i	i	-7.7*	i	10	i
COc1ccc2oc(=N)c(C(=O)Nc3cccc(C)c3C)cc2c1	i	i	i	i	34	i
CCc1nnc(N/N=C/c2ccc(N3CCC(C)CC3)c([N+](=O)[O-])c2)n1N	i	i	i	i	-12	i
SMILES	RGS4 block	MrgX1 antag	RGS4 pot	MrgX1 agonist	PHOSPHO1 inh	MrgX1 allo act
NC(=O)[C@@H]1CCCN1Cc1nc(Cc2ccccc2Cl)no1	i	i	i	i	44	i
CCCOc1cc(N)ccc1C(=O)OCCN(CC)CC	x	i	x	i	x	i
COc1ccc(C(=O)/C=C/c2ccc(N3CCCCC3)c([N+](=O)[O-])c2)c(OC)c1	i	i	i	i	-9	14*
NC(CCCCc1ccccc1)c1cccc2ccccc12 (stereo not drawn)	i	i	i	61*	x	i
Cc1[nH]c(=S)c(C#N)c(-c2ccco2)c1C(=O)N(C)C	i	i	i	i	61*	i
Cn1c(=Nc2ccccc2)sc2ccccc21	i	i	i	i	-4	i
CNC(=O)Nc1ccc2nc(C)oc2c1	i	i	i	i	32	i
Oc1c(C(c2ccccc2)N2CCCCC2)sc2ncnn12 (stereo not drawn)	i	i	i	i	-5	i
Cc1ccc(C2=NOC(=O)/C2=C\c2ccccc2)cc1	i	i	i	i	x	i
CCN(CC)C(=O)c1c2c(nc3ccccc13)-c1ccccc1CC2	i	i	-7*	i	0	i
COCCOC(=O)/C(=C\c1cc(C(C)(C)C)c(O)c(C(C)(C)C)c1)C(C)=O	i	i	i	i	-3	6.6*
Cc1ccc(NC(=O)Cc2nnc(SCC(=O)NC3CCCC3)n2C)cc1C	i	i	i	i	31	i
O=C(N/C(=C\c1ccc(Br)cc1)C(=O)N1CCOCC1)c1ccc([N+](=O)[O-])cc1	i	i	i	i	30	i
CC(=O)Nc1cccc(NC(=O)Nc2ccc(C(C)=O)cc2)c1	i	i	i	i	-14	i
COc1ccc2oc(=O)c(C(=O)C[n+]3cccc(C)c3)cc2c1	i	i	-10*	i	45	i
O=C(c1cc(-c2ccncc2)nc2ccc(Cl)cc12)N1CCN(Cc2ccc3c(c2)OCO3)CC1	i	i	i	i	29	i
COc1ccc(S(=O)(=O)CC(=O)c2cc3cccc(C)c3oc2=O)cc1	i	i	i	42*	28	i
Cc1cc(Cl)ccc1-n1c(-c2cccnc2)n[nH]c1=S	i	i	i	i	78*	i
O=C(CCSCCc1ccccn1)Nc1cccc([N+](=O)[O-])c1	i	i	i	i	-7	i

Assay outcomes deposited in PubChem BioAssay by several laboratories.
